Source: ChEMBL document CHEMBL1143542, “Structure-activity relationships of bivalent aminoglycosides and evaluation of their microbiological activities” (2005)
Converted amounts (≈) assume the structure as drawn.

Legend:
[1] = test system: Escherichia coli; assay: In vitro minimum inhibitory concentration against Escherichia coli ATCC 25922; assay type: functional
Procedure, shortened: (§1)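 Broth microdilution following CLSI M100-S12. Stocks were 10 mg/mL in water, diluted in Mueller–Hinton broth to a top level of 128, then serially 2-fold in plates. Bacteria in cation-adjusted Mueller–Hinton broth were mixed 1:1 with drug and incubated 16–20 h at 35 °C. MIC was the lowest concentration with no visible growth. Run in duplicate with no-antibiotic and no-inoculum (sterility) controls.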

[2] = test system: Pseudomonas aeruginosa; assay: In vitro minimum inhibitory concentration against Pseudomonas aeruginosa ATCC 27853; assay type: functional; procedure, shortened: as §1
[3] = test system: Staphylococcus aureus; assay: In vitro minimum inhibitory concentration against Staphylococcus aureus ATCC 29213; assay type: functional; procedure, shortened: as §1
[4] = test system: Pseudomonas aeruginosa; assay: In vitro minimum inhibitory concentration against Pseudomonas aeruginosa PAO-1 Minimum inhibitory concentration against Pseudomonas aeruginosa PAO-1; assay type: functional; procedure, shortened: as §1
[5] = test system: Enterococcus faecalis; assay: In vitro minimum inhibitory concentration against Enterococcus faecalis 29212; assay type: functional; procedure, shortened: as §1
[6] = test system: Staphylococcus aureus; assay: In vitro minimum inhibitory concentration against Staphylococcus aureus MRSA 3359; assay type: functional; procedure, shortened: as §1
[7] = test system: Pseudomonas aeruginosa; assay: Susceptibility testing against Pseudomonas aeruginosa PAE_NUH06; R=Resistant; assay type: functional, organism-based
Procedure, shortened: (§2)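 Disk diffusion susceptibility profiling of P. aeruginosa reference and clinical isolates against empirically used antipseudomonal antibiotics. Each isolate was categorised as susceptible, intermediate or resistant.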

[8] = test system: Pseudomonas aeruginosa; assay: Susceptibility testing against Pseudomonas aeruginosa PAE_NUH03; R=Resistant; assay type: functional, organism-based; procedure, shortened: as §2
[9] = test system: Pseudomonas aeruginosa; assay: Susceptibility testing against Pseudomonas aeruginosa PAE_NUH25; S=Susceptible; assay type: functional, organism-based
Procedure, shortened: (§3)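 Disk diffusion susceptibility profiling against a panel of empirically used antipseudomonal antibiotics. Each strain was categorised as susceptible (S) or intermediate (I).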

[10] = test system: Pseudomonas aeruginosa; assay: Susceptibility testing against Pseudomonas aeruginosa PAE_NUH01; R=Resistant; assay type: functional, organism-based; procedure, shortened: as §2
[11] = test system: Pseudomonas aeruginosa; assay: Susceptibility testing against Pseudomonas aeruginosa ATCC 27853; S=Susceptible; assay type: functional, organism-based; procedure, shortened: as §3
[12] = test system: Pseudomonas aeruginosa; assay: Susceptibility testing against Pseudomonas aeruginosa PAE_NUH19; S=Susceptible; assay type: functional, organism-based; procedure, shortened: as §3
[13] = test system: Pseudomonas aeruginosa; assay: Susceptibility testing against Pseudomonas aeruginosa PAE_NUH22; S=Susceptible; assay type: functional, organism-based; procedure, shortened: as §3
[14] = test system: Pseudomonas aeruginosa; assay: Susceptibility testing against Pseudomonas aeruginosa PAE_NUH23; S=Susceptible; assay type: functional, organism-based; procedure, shortened: as §3
[15] = test system: Pseudomonas aeruginosa; assay: Susceptibility testing against Pseudomonas aeruginosa PAE_NUH05; R=Resistant; assay type: functional, organism-based; procedure, shortened: as §2
[16] = test system: Pseudomonas aeruginosa; assay: Susceptibility testing against Pseudomonas aeruginosa PAE_NUH02; R=Resistant; assay type: functional, organism-based; procedure, shortened: as §2
[17] = test system: Pseudomonas aeruginosa; assay: Susceptibility testing against Pseudomonas aeruginosa PAE_NUH17; S=Susceptible; assay type: functional, organism-based; procedure, shortened: as §3
[18] = test system: Pseudomonas aeruginosa; assay: Susceptibility testing against Pseudomonas aeruginosa PAE_NUH21; S=Susceptible; assay type: functional, organism-based; procedure, shortened: as §3
[19] = test system: Pseudomonas aeruginosa; assay: Susceptibility testing against Pseudomonas aeruginosa PAE_NUH24; S=Susceptible; assay type: functional, organism-based; procedure, shortened: as §3
[20] = test system: Pseudomonas aeruginosa; assay: Susceptibility testing against Pseudomonas aeruginosa PAE_NUH20; S=Susceptible; assay type: functional, organism-based; procedure, shortened: as §3
[21] = test system: Pseudomonas aeruginosa; assay: Susceptibility testing against Pseudomonas aeruginosa PAE_NUH04; R=Resistant; assay type: functional, organism-based; procedure, shortened: as §2
[22] = test system: Pseudomonas aeruginosa; assay: Susceptibility testing against Pseudomonas aeruginosa PAE_NUH18; S=Susceptible; assay type: functional, organism-based; procedure, shortened: as §3
[23] = test system: Pseudomonas aeruginosa; assay: Susceptibility testing against Pseudomonas aeruginosa PAE_NUH07; R=Resistant; assay type: functional, organism-based; procedure, shortened: as §2
[24] = test system: Pseudomonas aeruginosa; assay: In vitro minimum inhibitory concentration against Pseudomonas aeruginosa PAO-1; assay type: functional; procedure, shortened: as §1

Compound	MIC [1] [mg/L]	MIC [2] [mg/L]	MIC [3] [mg/L]	MIC [4] [mg/L]	MIC [5] [mg/L]	MIC [6] [mg/L]	MIC [24] [mg/L]	other results
CN(CCCCCCN(C)C[C@@H](O)CO[C@@H]1[C@@H](O)[C@H](N)C[C@H](N)[C@H]1O[C@H]1O[C@H](CN)[C@@H](O)[C@H](O)[C@H]1N)C[C@@H](O)CO[C@@H]1[C@@H](O)[C@H](N)C[C@H](N)[C@H]1O[C@H]1O[C@H](CN)[C@@H](O)[C@H](O)[C@H]1N	25 (≈ 27.7 µM)	12.5 (≈ 13.9 µM)	6.3 (≈ 6.99 µM)	50 (≈ 55.5 µM)	> 50	> 50	–	–
O=C(O)c1cn(C2CC2)c2cc(N3CCNCC3)c(F)cc2c1=O	–	–	–	–	–	–	–	Activity [7]: Resistant; Activity [8]: Resistant; Activity [9]: Susceptible; Activity [10]: Resistant; Activity [11]: Susceptible; Activity [12]: Susceptible; Activity [13]: Susceptible; Activity [14]: Susceptible; Activity [15]: Resistant; Activity [16]: Resistant; Activity [17]: Susceptible; Activity [18]: Susceptible; Activity [19]: Susceptible; Activity [20]: Susceptible; Activity [21]: Resistant; Activity [22]: Susceptible; Activity [23]: Resistant
NC[C@H]1O[C@H](O[C@H]2[C@H](OC[C@H](O)CN3CC4CC3CN4C[C@@H](O)CO[C@@H]3[C@@H](O)[C@H](N)C[C@H](N)[C@H]3O[C@H]3O[C@H](CN)[C@@H](O)[C@H](O)[C@H]3N)[C@@H](O)[C@H](N)C[C@@H]2N)[C@H](N)[C@@H](O)[C@@H]1O	> 50	12.5 (≈ 14.6 µM)	12.5 (≈ 14.6 µM)	–	> 50	> 50	50 (≈ 58.5 µM)	–
NC[C@H]1O[C@H](O[C@H]2[C@H](OC[C@@H](O)CNCCCCNC[C@@H](O)CO[C@@H]3[C@@H](O)[C@H](N)C[C@H](N)[C@H]3O[C@H]3O[C@H](CN)[C@@H](O)C[C@H]3N)[C@@H](O)[C@H](N)C[C@@H]2N)[C@H](N)[C@@H](O)[C@@H]1O	16 (≈ 19.3 µM)	4 (≈ 4.83 µM)	2 (≈ 2.41 µM)	4 (≈ 4.83 µM)	32 (≈ 38.6 µM)	16 (≈ 19.3 µM)	–	–
CN(CCCCN(C)C[C@@H](O)CO[C@@H]1[C@@H](O)[C@H](O[C@H]2O[C@H](CN)[C@@H](O)C[C@H]2N)[C@@H](N)C[C@H]1N)C[C@H](O)CO[C@@H]1[C@@H](O)[C@H](O[C@@H]2O[C@H](CN)C[C@H](O)[C@H]2N)[C@@H](N)C[C@H]1N	5.2 (≈ 6.18 µM)	10.4 (≈ 12.4 µM)	0.6 (≈ 0.713 µM)	2.6 (≈ 3.09 µM)	20.9 (≈ 24.8 µM)	20.9 (≈ 24.8 µM)	–	–
NC[C@H]1O[C@H](O[C@H]2[C@H](OC[C@H](O)CN[C@H]3CC[C@H](NC[C@@H](O)CO[C@@H]4[C@@H](O)[C@H](N)C[C@H](N)[C@H]4O[C@H]4O[C@H](CN)[C@@H](O)[C@H](O)[C@H]4N)CC3)[C@@H](O)[C@H](N)C[C@@H]2N)[C@H](N)[C@@H](O)[C@@H]1O	25 (≈ 28.7 µM)	1.6 (≈ 1.84 µM)	50 (≈ 57.4 µM)	–	> 50	50 (≈ 57.4 µM)	–	–
NC[C@H]1O[C@H](O[C@H]2[C@H](OC[C@H](O)CN3CCN(C[C@@H](O)CO[C@@H]4[C@@H](O)[C@H](N)C[C@H](N)[C@H]4O[C@H]4O[C@H](CN)[C@@H](O)[C@H](O)[C@H]4N)CC3)[C@@H](O)[C@H](N)C[C@@H]2N)[C@H](N)[C@@H](O)[C@@H]1O	25 (≈ 29.7 µM)	25 (≈ 29.7 µM)	12.5 (≈ 14.8 µM)	–	> 50	> 50	25 (≈ 29.7 µM)	–
CN(CCCCN(C)C[C@@H](O)CO[C@@H]1[C@@H](O)[C@H](N)C[C@H](N)[C@H]1O[C@H]1O[C@H](CN)[C@@H](O)C[C@H]1N)C[C@H](O)CO[C@@H]1[C@@H](O)[C@H](N)C[C@H](N)[C@H]1O[C@H]1O[C@H](CN)[C@@H](O)[C@H](O)[C@H]1N	16 (≈ 18.7 µM)	16 (≈ 18.7 µM)	2 (≈ 2.33 µM)	16 (≈ 18.7 µM)	> 50	32 (≈ 37.3 µM)	–	–
NC[C@H]1O[C@H](O[C@H]2[C@H](OC[C@H](O)CNCCCNCCNC[C@@H](O)CO[C@@H]3[C@@H](O)[C@H](N)C[C@H](N)[C@H]3O[C@H]3O[C@H](CN)[C@@H](O)[C@H](O)[C@H]3N)[C@@H](O)[C@H](N)C[C@@H]2N)[C@H](N)[C@@H](O)[C@@H]1O	> 50	> 50	> 50	> 50	> 50	> 50	–	–
NC[C@@H]1C[C@H](O)[C@@H](N)[C@H](O[C@H]2[C@H](O)[C@@H](OC[C@@H](O)CNCCCCNC[C@@H](O)CO[C@@H]3[C@@H](O)[C@H](O[C@H]4O[C@H](CN)[C@@H](O)C[C@H]4N)[C@@H](N)C[C@H]3N)[C@H](N)C[C@@H]2N)O1	4 (≈ 4.92 µM)	2 (≈ 2.46 µM)	0.5 (≈ 0.615 µM)	2 (≈ 2.46 µM)	32 (≈ 39.4 µM)	16 (≈ 19.7 µM)	–	–
NC[C@@H]1C[C@H](O)[C@@H](N)[C@H](O[C@H]2[C@H](O)[C@@H](OC[C@@H](O)CN[C@H]3CC[C@H](NC[C@@H](O)CO[C@@H]4[C@@H](O)[C@H](O[C@H]5O[C@H](CN)[C@@H](O)C[C@H]5N)[C@@H](N)C[C@H]4N)CC3)[C@H](N)C[C@@H]2N)O1	4 (≈ 4.77 µM)	2 (≈ 2.38 µM)	0.5 (≈ 0.596 µM)	2 (≈ 2.38 µM)	32 (≈ 38.1 µM)	16 (≈ 19.1 µM)	–	–
CCN(CCCN(CC)C[C@@H](O)CO[C@@H]1[C@@H](O)[C@H](N)C[C@H](N)[C@H]1O[C@H]1O[C@H](CN)[C@@H](O)[C@H](O)[C@H]1N)C[C@@H](O)CO[C@@H]1[C@@H](O)[C@H](N)C[C@H](N)[C@H]1O[C@H]1O[C@H](CN)[C@@H](O)[C@H](O)[C@H]1N	12.5 (≈ 14.1 µM)	6.3 (≈ 7.1 µM)	3.1 (≈ 3.49 µM)	–	> 50	50 (≈ 56.4 µM)	6.3 (≈ 7.1 µM)	–
NC[C@H]1O[C@H](O[C@H]2[C@H](OC[C@H](O)CN3CCCN(C[C@@H](O)CO[C@@H]4[C@@H](O)[C@H](N)C[C@H](N)[C@H]4O[C@H]4O[C@H](CN)[C@@H](O)[C@H](O)[C@H]4N)CC3)[C@@H](O)[C@H](N)C[C@@H]2N)[C@H](N)[C@@H](O)[C@@H]1O	50 (≈ 58.3 µM)	12.5 (≈ 14.6 µM)	12.5 (≈ 14.6 µM)	–	> 50	> 50	50 (≈ 58.3 µM)	–
NC[C@@H]1C[C@H](O)[C@@H](N)[C@H](O[C@H]2[C@H](O)[C@@H](OC[C@@H](O)CNCCCNC[C@@H](O)CO[C@@H]3[C@@H](O)[C@H](O[C@H]4O[C@H](CN)[C@@H](O)C[C@H]4N)[C@@H](N)C[C@H]3N)[C@H](N)C[C@@H]2N)O1	20.9 (≈ 26.2 µM)	2.6 (≈ 3.25 µM)	1.3 (≈ 1.63 µM)	1.3 (≈ 1.63 µM)	> 20.9	10.4 (≈ 13 µM)	–	–
CN(CCOCCOCCN(C)C[C@@H](O)CO[C@@H]1[C@@H](O)[C@H](N)C[C@H](N)[C@H]1O[C@H]1O[C@H](CN)[C@@H](O)[C@H](O)[C@H]1N)C[C@@H](O)CO[C@@H]1[C@@H](O)[C@H](N)C[C@H](N)[C@H]1O[C@H]1O[C@H](CN)[C@@H](O)[C@H](O)[C@H]1N	> 50	> 50	> 50	> 50	> 50	> 50	–	–
CCN(CCN(CC)C[C@@H](O)CO[C@@H]1[C@@H](O)[C@H](N)C[C@H](N)[C@H]1O[C@H]1O[C@H](CN)[C@@H](O)[C@H](O)[C@H]1N)C[C@@H](O)CO[C@@H]1[C@@H](O)[C@H](N)C[C@H](N)[C@H]1O[C@H]1O[C@H](CN)[C@@H](O)[C@H](O)[C@H]1N	> 50	> 50	> 50	–	> 50	> 50	> 50	–
